Source: ChEMBL document CHEMBL1145497, “A novel Giardia lamblia nitroreductase, GlNR1, interacts with nitazoxanide and other thiazolides” (Antimicrob Agents Chemother, 2007)
Calls of active or inactive are those of the source. No cut-off for these calls is given here.

Columns and labels:
Giardia duodenalis = experiment: Inhibition of Giardia lamblia recombinant nitroreductase 1 (EAA43030.1) expressed in Escherichia coli at 5 uM
Method in brief: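 Six-His-tagged recombinant enzyme expressed in E. coli (1 mM IPTG, 3.5 h) and Ni-column purified. Photometric NADH-oxidation assay in 50 mM Tris-Cl pH 7.0 with 25 μM dinitrotoluene substrate, 0.15 mM NADH final, and inhibitors at 5 μM against a DMSO control. After 5 min preincubation, A340 was read over 0–20 min. Activity came from the linear slope as μkat/g protein; triplicate, mean ± SE.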

Giardia intestinalis [1] = experiment: Growth inhibition of Giardia lamblia; assay type: functional, organism-based; conditions: Giardia duodenalis
Giardia intestinalis [2] = experiment: Reduction of nitroreductase 1 expression level in Giardia lamblia trophozoites at 25 uM after 3 hrs by RT-PCR assay; assay type: functional, organism-based; conditions: Giardia duodenalis
Method in brief: (§1)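 G. lamblia WB clone C6 trophozoites grown anaerobically in modified TYI-S-33 to near confluence, exposed to compound at 25 μM (DMSO control) for 3 h, then harvested. RNA extracted with DNase I digestion; transcript levels of GlNR1, GlGDH1 and GlACT1 quantified by real-time RT-PCR.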

[3] = Inhibition of Giardia lamblia recombinant nitroreductase 1 (EAA43030.1) expressed in Escherichia coli; design: species or system Giardia duodenalis
Method in brief: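 His6-tagged recombinant GlNR1 from IPTG-induced E. coli, Ni-column purified. Photometric NADH oxidation assay in 50 mM Tris-Cl pH 7.0 with dinitrotoluene substrate, 0.15 mM NADH final, 5 min preincubation, A340 read over 0–20 min.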

Giardia intestinalis [4] = experiment: Reduction of ACT1 expression level in Giardia lamblia trophozoites at 25 uM after 3 hrs by RT-PCR assay; assay type: functional, organism-based; conditions: Giardia duodenalis; method in brief: as §1
Giardia intestinalis [5] = experiment: Reduction of GDH expression level in Giardia lamblia trophozoites at 25 uM after 3 hrs by RT-PCR assay; assay type: functional, organism-based; conditions: Giardia duodenalis; method in brief: as §1

SMILES | inhibition (Giardia duodenalis) [%] | Activity (Giardia intestinalis [1]) | Activity (Giardia duodenalis) | Activity (Giardia intestinalis [2]) | Ki [3] [nM] | Activity (Giardia intestinalis [4]) | Activity (Giardia intestinalis [5])
O=C(Nc1ncc([N+](=O)[O-])s1)c1ccccc1O | > 75 | Active | – | – | – | – | –
COc1cccc(C(=O)Nc2ncc([N+](=O)[O-])s2)c1O | > 75 | Active | – | – | – | – | –
Cc1ncc([N+](=O)[O-])n1CCO | – | – | inactive | – | – | – | –
CC(=O)Oc1ccccc1C(=O)Nc1ncc([N+](=O)[O-])s1 [NITAZOXANIDE] | > 75 | Active | – | Active | 300 | Active | Active
CC(=O)Oc1c(C)cccc1C(=O)Nc1ncc([N+](=O)[O-])s1 | > 75 | Active | – | – | – | – | –
